pIC50: −log10 of the molar value.
Legend:
A549 [1] = assay: Cytotoxicity against human A549 cells after 48 hrs by MTT assay; type: functional, cell-based; details: A549, 48 h
Procedure, shortened: (§1)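 Cells were exposed to drug for 48 h at seven ten-fold dilutions down to 0.1 nM. MTT in RPMI-1640 was then added for a further 4 h at 37 °C. Formazan was dissolved in DMSO and absorbance read at 570 nm after 5 min. Each run was done in triplicate. IC₅₀ is given as mean ± SD of three independent experiments.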

SK-OV-3 = assay: Cytotoxicity against human SKOV3 cells after 48 hrs by MTT assay; type: functional, cell-based; details: SK-OV-3, 48 h; procedure, shortened: as §1
A549 [2] = assay: Ratio of taxol IC50 to compound IC50 for human A549 cells; type: functional
A549 [3] = assay: Ratio of docetaxel IC50 to compound IC50 for human A549 cells; type: functional

Row | Compound | pIC50 (A549 [1]) | pIC50 (SK-OV-3) | Ratio IC50 (A549 [2]) | Ratio IC50 (A549 [3])
1 | CC(=O)O[C@@]12CO[C@@H]1C[C@H](O)[C@@]1(C)C(=O)[C@H](O)C3=C(C)[C@@H](OC(=O)[C@H](O)[C@@H](NC(=O)O[C@H](C)C(C)C)c4ccccc4)C[C@@](O)([C@@H](OC(=O)c4ccccc4)[C@H]21)C3(C)C | 7.46 | 7.89 | – | –
2 | CC(=O)O[C@@]12CO[C@@H]1C[C@H](O)[C@@]1(C)C(=O)[C@H](O)C3=C(C)[C@@H](OC(=O)[C@H](O)[C@@H](NC(=O)O[C@@H](C)C(C)C)c4ccccc4)C[C@@](O)([C@@H](OC(=O)c4ccccc4)[C@H]21)C3(C)C | 7.22 | 7.77 | – | –
3 | CC[C@@H](C)OC(=O)N[C@@H](c1ccccc1)[C@@H](O)C(=O)O[C@H]1C[C@@]2(O)[C@@H](OC(=O)c3ccccc3)[C@@H]3[C@]4(OC(C)=O)CO[C@@H]4C[C@H](O)[C@@]3(C)C(=O)[C@H](O)C(=C1C)C2(C)C | 7.74 | 7.89 | – | –
4 | CC[C@H](C)OC(=O)N[C@@H](c1ccccc1)[C@@H](O)C(=O)O[C@H]1C[C@@]2(O)[C@@H](OC(=O)c3ccccc3)[C@@H]3[C@]4(OC(C)=O)CO[C@@H]4C[C@H](O)[C@@]3(C)C(=O)[C@H](O)C(=C1C)C2(C)C | 7.40 | 7.57 | – | –
5 | CCC(C)(C)OC(=O)N[C@@H](c1ccccc1)[C@@H](O)C(=O)O[C@H]1C[C@@]2(O)[C@@H](OC(=O)c3ccccc3)[C@@H]3[C@]4(OC(C)=O)CO[C@@H]4C[C@H](O)[C@@]3(C)C(=O)[C@H](O)C(=C1C)C2(C)C | 7.89 | 8.23 | >65 | >65
6 | CCCC(C)(C)OC(=O)N[C@@H](c1ccccc1)[C@@H](O)C(=O)O[C@H]1C[C@@]2(O)[C@@H](OC(=O)c3ccccc3)[C@@H]3[C@]4(OC(C)=O)CO[C@@H]4C[C@H](O)[C@@]3(C)C(=O)[C@H](O)C(=C1C)C2(C)C | 8.00 | 8.54 | >65 | >65
7 | CC(=O)O[C@@]12CO[C@@H]1C[C@H](O)[C@@]1(C)C(=O)[C@H](O)C3=C(C)[C@@H](OC(=O)[C@H](O)[C@@H](NC(=O)OC(C)(C)C(C)C)c4ccccc4)C[C@@](O)([C@@H](OC(=O)c4ccccc4)[C@H]21)C3(C)C | 7.92 | 8.57 | >65 | >65
8 | CC(=O)O[C@@]12CO[C@@H]1C[C@H](O)[C@@]1(C)C(=O)[C@H](O)C3=C(C)[C@@H](OC(=O)[C@H](O)[C@@H](NC(=O)OC(C)(C)CF)c4ccccc4)C[C@@](O)([C@@H](OC(=O)c4ccccc4)[C@H]21)C3(C)C | 6.85 | – | – | –
9 | CC(=O)O[C@@]12CO[C@@H]1C[C@H](O)[C@@]1(C)C(=O)[C@H](O)C3=C(C)[C@@H](OC(=O)[C@H](O)[C@@H](NC(=O)OC(C)C(C)C)c4ccccc4)C[C@@](O)([C@@H](OC(=O)c4ccccc4)[C@H]21)C3(C)C (mixture of isomers) | 7.33 | 7.80 | – | –
10 | CCC(C)OC(=O)N[C@@H](c1ccccc1)[C@@H](O)C(=O)O[C@H]1C[C@@]2(O)[C@@H](OC(=O)c3ccccc3)[C@@H]3[C@]4(OC(C)=O)CO[C@@H]4C[C@H](O)[C@@]3(C)C(=O)[C@H](O)C(=C1C)C2(C)C (mixture of isomers) | 7.52 | 7.66 | – | –
11 | CC(=O)O[C@@]12CO[C@@H]1C[C@H](O)[C@@]1(C)C(=O)[C@H](O)C3=C(C)[C@@H](OC(=O)[C@H](O)[C@@H](NC(=O)OC(C)(C)C)c4ccccc4)C[C@@](O)([C@@H](OC(=O)c4ccccc4)[C@H]21)C3(C)C [DOCETAXEL] | 6.07 | 8.30 | – | –
12 | CC(=O)O[C@H]1C(=O)[C@@]2(C)[C@H]([C@H](OC(=O)c3ccccc3)[C@]3(O)C[C@H](OC(=O)[C@H](O)[C@@H](NC(=O)c4ccccc4)c4ccccc4)C(C)=C1C3(C)C)[C@]1(OC(C)=O)CO[C@@H]1C[C@@H]2O [PACLITAXEL] | 6.03 | 7.46 | – | –
